Activity calls are given as the source filed them. No cut-off for these calls is given here. Some results are limits rather than exact numbers.

This note sets out measurements from ChEMBL document CHEMBL1121726, “Pyrazolopyrimidine nucleosides. 12. Synthesis and biological activity of certain pyrazolo[3,4-d]pyrimidine nucleosides related to adenosine” (1981).

Assay [1] relates to L1210. In words: Toxicity against L1210 leukemic cells 1-5 days after administration of 200 mg/kg of the compound; No higher dose tested. Also noted: dose 200 mg/kg. It counts as functional, organism-based. The settings on record: Mus musculus. The method in brief: (§1)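 Mice bearing L1210 or P388 leukemia were injected at the stated dose per injection on the listed days after tumor-cell inoculation. Host toxicity scores whether higher doses on the same schedule caused drug-induced shortening of life span: y = yes, n = no, nt = no higher dose tested.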

The test system of assay [2] is L1210. In words: Increase in life span of tumor L1210 leukemic mice 1-5 days after 200 mg/kg administered. It is filed as functional, Mus musculus. The procedure, abridged: (§2)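 Mice bearing L1210 or P388 leukemia were injected with drug at the listed dose per injection on the listed days after tumor-cell inoculation. ILS was the percentage increase in life span of treated mice over untreated tumor-bearing controls.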

Assay [3] has as its system L1210. In words: Increase in life span of tumor L1210 leukemic mice 1-9 days after 400 mg/kg administered. It is filed as functional, Mus musculus. The procedure, abridged: as §2
Assay [4] deals with L1210. Put plainly: In vitro inhibition of growth of L1210 mouse leukemic cells. It is filed as functional. The settings on record: read-out: ID50 (the source's name). The procedure, abridged:
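L1210 cells grown in static suspension culture in Fischer's medium for leukemic cells of mice, exposed to a range of test-compound concentrations. Growth rate measured over 3 days.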

Assay [5] concerns L1210. In words: Toxicity against L1210 leukemic cells 1-9 days after administration of 400 mg/kg of the compound; No higher dose tested. It counts as functional, organism-based. Set-up: dose 400 mg/kg. The settings on record: Mus musculus. The method in brief:
as §1

The test system of assay [6] is L1210. In words: Increase in life span of tumor L1210 leukemic mice 1-5 days after 400 mg/kg administered. It is filed as functional, Mus musculus. The method in brief:
as §2

The test system of assay [7] is L1210. In words: Toxicity against L1210 leukemic cells 1-5 days after administration of 400 mg/kg of the compound; nt= No higher dose tested. It is filed as functional, organism-based. Also noted: dose 400 mg/kg. The settings on record: Mus musculus. The method in brief: as §1
The test system of assay [8] is L1210. Put plainly: Increase in life span of tumor L1210 leukemic mice 1-5 day after 50 mg/kg administered. It counts as functional, Mus musculus. The method in brief: as §2
For assay [9], the system named is L1210. In words: […] against L1210 leukemic cells 1-5 days after administration of 50 mg/kg of the compound; Yes. It counts as functional, organism-based. The settings on record: Mus musculus. Also noted: dose 50 mg/kg.
Assay [10] has as its system L1210. Put plainly: Toxicity against L1210 leukemic cells 1-5 days after administration of 200 mg/kg of the compound; Yes. The settings on record: Mus musculus. It is filed as functional, organism-based. Set-up: dose 200 mg/kg. The procedure, abridged:
as §1

Assay [11] has as its system L1210. Put plainly: Increase in life span of tumor L1210 leukemic mice 1-5 day after 200 mg/kg administered. It counts as functional, Mus musculus. The procedure, abridged:
as §2

Assay [12] deals with L1210. In words: Toxicity against L1210 leukemic cells 1-9 days after administration of 200 mg/kg of the compound; Yes. It is filed as functional, organism-based. Set-up: dose 200 mg/kg. The settings on record: Mus musculus. The procedure, abridged:
as §1

In assay [13] the test system is L1210. Put plainly: Increase in life span of tumor L1210 leukemic mice 1-9 days after 200 mg/kg administered. It is filed as functional, Mus musculus. The method in brief: as §2
For assay [14], the system named is L1210. In words: Number of mice surviving 1 day after 133 mg/kg administered; 1/6. It counts as functional, Mus musculus.
A further assay has as its system P388 (Mus musculus). In words: Increase in life span of tumor P388 leukemic mice 1-9 days after 9.3 mg/kg administered.
For assay [15], the system named is P388. In words: Toxicity against P388 leukemic cells 1-9 days after administration of 25 mg/kg of the compound; No. It is filed as functional, organism-based. Set-up: dose 25 mg/kg. The settings on record: Mus musculus. The procedure, abridged:
as §1

In assay [16] the test system is L1210. Put plainly: Increase in life span of tumor L1210 leukemic mice 1 day after 133 mg/kg administered. It is filed as functional, Mus musculus. The procedure, abridged:
as §2

The subject of assay [17] is P388. In words: Increase in life span of tumor P388 leukemic mice 1-9 days after 25 mg/kg administered. It is filed as functional, Mus musculus.
Assay [18] relates to L1210. Put plainly: Toxicity against L1210 leukemic cells 1 day after administration of 133 mg/kg of the compound; No. It counts as functional, organism-based. Set-up: dose 133 mg/kg. The settings on record: Mus musculus. The procedure, abridged:
as §1

Assay [19] deals with L1210. In words: Increase in life span of tumor L1210 leukemic mice 1-5 days after 50 mg/kg administered. It is filed as functional, Mus musculus. The procedure, abridged:
as §2

Assay [20] concerns L1210. In words: Toxicity against L1210 leukemic cells 1-5 days after administration of 50 mg/kg of the compound; Yes. Also noted: dose 50 mg/kg. It counts as functional, organism-based. The settings on record: Mus musculus. The procedure, abridged: as §1
For assay [21], the system named is L1210. Put plainly: Increase in life span of tumor L1210 leukemic mice 1-5 days after 12.5 mg/kg administered. It counts as functional, Mus musculus. The procedure, abridged: as §2
Assay [22] relates to L1210. In words: […] against L1210 leukemic cells 1-5 days after administration of 12.5 mg/kg of the compound; Yes. The settings on record: Mus musculus.
The test system of assay [23] is P388. Put plainly: Toxicity against P388 leukemic cells 1,5,9 days after administration of 100 mg/kg of the compound; Yes. The settings on record: Mus musculus.
In assay [24] the test system is L1210. In words: Number of mice surviving 1-5 days after 25 mg/kg administered; 1/12. It is filed as functional, Mus musculus.
For assay [25], the system named is L1210. Put plainly: Toxicity against L1210 leukemic cells 1-5 days after administration of 25 mg/kg of the compound; Yes. It is filed as functional, organism-based. Set-up: dose 25 mg/kg. The settings on record: Mus musculus. The procedure, abridged: as §1
Assay [26] relates to L1210. In words: Increase in life span of tumor L1210 leukemic mice 1-5 days after 25 mg/kg administered. It counts as functional, Mus musculus. The method in brief:
as §2

Assay [27] relates to P388. In words: Increase in life span of tumor P388 leukemic mice 1,5,9 days after 100 mg/kg administered.
Assay [28] concerns L1210. In words: […] against L1210 leukemic cells 1-5 days after administration of 200 mg/kg of the compound; Yes. It is filed as functional, organism-based. Also noted: dose 200 mg/kg. The settings on record: Mus musculus.

For `CN(C)c1ncnc2c1cnn2C1O[C@H](CO)[C@@H](O)[C@H]1O` (some centres undefined), in the assay with L1210 [1], the Toxicity entry was “No higher dose tested”. For the same compound, the ILS in the assay on L1210 [2] amounted to 0.

In the assay with L1210 [3], `OC[C@H]1OC(n2ncc3c(NCc4ccco4)ncnc32)[C@H](O)[C@@H]1O` (some centres undefined) showed an ILS of 6. Further, the IC50 with L1210 [4] was > 100 µM. In the assay on L1210 [5], the Toxicity entry is “No higher dose tested”.

As to `O=c1[nH]cnc2c1cnn2[C@@H]1O[C@H](CO)[C@@H](O)[C@H]1O`, the ILS in the assay on L1210 [6] was 2. The Toxicity result in the assay with L1210 [7] is “No higher dose tested”.

Turning to `COC(=N)c1nn(C2O[C@H](CO)[C@@H](O)[C@H]2O)c2ncnc(N)c12` (some centres undefined), the ILS with L1210 [6] turned out to be 64. For the same compound, in the assay on L1210 [7], the Toxicity entry was “No higher dose tested”.

In the case of `CN(C)/C=N/c1ncnc2c1cnn2C1O[C@H](CO)[C@@H](O)[C@H]1O` (some centres undefined), in the assay with L1210 [4], the IC50 stood at 0.6 µM. Moreover, the ILS in the assay on L1210 [8] came to 12. Further, the Toxicity entry in the assay with L1210 [9] was “Active”.

For `CSc1ncnc2c1cnn2C1O[C@H](CO)[C@@H](O)[C@H]1O` (some centres undefined), the Toxicity result in the assay on L1210 [10] is “Active”. The ILS in the assay on L1210 [11] worked out at 19. Besides, the IC50 in the assay with L1210 [4] was determined as 9 µM.

As for `NNc1ncnc2c1cnn2C1O[C@H](CO)[C@@H](O)[C@H]1O` (some centres undefined), the Toxicity entry in the assay with L1210 [12] is “Active”. In the assay with L1210 [13], this compound returned an ILS of 12. Besides, in the assay on L1210 [4], the IC50 came to 60 µM.

For the compound `Nc1ncnc2c1ncn2[C@@H]1O[C@H](CO)[C@@H](O)[C@H]1O` [ADENOSINE], the Cures in the assay on L1210 [14] came to 1. Also, the ILS is recorded as 24 with P388 (Mus musculus), 48 in the assay on L1210 [16] and 54 in the assay on P388 [17]. Further, the IC50 in the assay on L1210 [4] was found to be 0.4 µM. Further, the Toxicity entry in the assay on P388 [15] and with L1210 [18] was “Not toxic” in each case.

As for `CNc1ncnc2c1cnn2C1O[C@H](CO)[C@@H](O)[C@H]1O` (some centres undefined), in the assay with L1210 [19], the ILS amounted to 4. Moreover, the Toxicity result in the assay with L1210 [20] was “Active”. In addition, the IC50 in the assay with L1210 [4] is > 100 µM.

In the case of `OC[C@H]1OC(n2ncc3c(NO)ncnc32)[C@H](O)[C@@H]1O` (some centres undefined), the ILS in the assay on L1210 [21] came to 14. In the assay with L1210 [22], the Toxicity result was “Active”. The IC50 in the assay on L1210 [4] was found to be 10 µM.

With `N/C(=N\O)c1nn(C2O[C@H](CO)[C@@H](O)[C@H]2O)c2ncnc(N)c12` (some centres undefined), the Toxicity result in the assay on P388 [23] and with L1210 [25] was “Active” throughout. The Cures with L1210 [24] was found to be 1. The IC50 in the assay on L1210 [4] amounted to 0.18 µM. Also, the ILS is 78 with L1210 [26] and 33 in the assay on P388 [27].

Consider `O=[N+]([O-])c1ccc(CSc2ncnc3c2cnn3C2O[C@H](CO)[C@@H](O)[C@H]2O)cc1` (some centres undefined), for which the ILS at 200 mg/kg in the assay with L1210 [2] (Mus musculus, L1210) came out at 1%. For the same compound, in the assay on L1210 [28], the Toxicity entry is “Active”.
